Laboratory results as given in ChEMBL document CHEMBL1122378, “Antiallergic agents. 2. N-(1H-tetrazol-5-yl)-6-phenyl-2-pyridinecarboxamides” (1983).

Tested on: Rattus norvegicus
Assay: Antiallergic activity against passive cutaneous anaphylaxis (PCA) in male Sprague-Dawley rats after 1.0 mg/kg oral administration
Assay type: functional
Settings: not given
Procedure, shortened: (§1)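 IgE antiserum raised in male Sprague-Dawley rats (ca. 200 g) by immunization with Ascaris suum extract (2 then 0.2 mg protein), bled 2 weeks after the second dose. Recipients got 0.05 mL diluted antiserum intracutaneously on the back. Blued area (product of two diameters) was read at 30 min.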

In order of falling inhibition in vivo at 1 mg/kg:
1. Nc1ccc(-c2cc(Cl)cc(C(=O)Nc3nn[nH]n3)n2)cc1  100%
2. CNc1ccc(-c2cc(C)cc(C(=O)Nc3nn[nH]n3)n2)cc1  89%
3. Cc1ccc(-c2cc(Cl)cc(C(=O)Nc3nn[nH]n3)n2)cc1  86%
4. CCCCc1cc(C(=O)Nc2nn[nH]n2)nc(-c2ccc(N)cc2)c1  81%
5. Cc1ccc(-c2cc(C)cc(C(=O)Nc3nn[nH]n3)n2)cc1  80%
6. CCCc1ccc(-c2cc(Cl)cc(C(=O)Nc3nn[nH]n3)n2)cc1  78%
7. CCCc1ccc(-c2cc(OC)cc(C(=O)Nc3nn[nH]n3)n2)cc1  73%
8. Cc1ccc(-c2cccc(C(=O)Nc3nn[nH]n3)n2)cc1  67%
9. CCOc1cc(C(=O)Nc2nn[nH]n2)nc(-c2ccc(N(CC)CC)cc2)c1  66%
10. CCOc1cc(C(=O)Nc2nn[nH]n2)nc(-c2ccc(C)cc2)c1  65%
11. CCCOc1cc(C(=O)Nc2nn[nH]n2)nc(-c2ccc(N)cc2)c1  64%
12. COc1cc(C(=O)Nc2nn[nH]n2)nc(-c2ccc(N(C)C)cc2)c1  64%
13. Nc1ccc(-c2cccc(C(=O)Nc3nn[nH]n3)n2)cc1  62%
14. COc1cc(C(=O)Nc2nn[nH]n2)nc(-c2ccccc2)c1  62%
15. CCCCc1cc(C(=O)Nc2nn[nH]n2)nc(-c2ccccc2)c1  56%
16. COc1cc(C(=O)Nc2nn[nH]n2)nc(-c2ccc(C(C)C)cc2)c1  54%
17. CCOc1cc(C(=O)Nc2nn[nH]n2)nc(-c2ccc(N)cc2)c1  52%
18. Cc1cccc(-c2cc(C)cc(C(=O)Nc3nn[nH]n3)n2)c1  51%
19. CCc1ccc(-c2cc(OC)cc(C(=O)Nc3nn[nH]n3)n2)cc1  43%
20. COc1ccc(-c2cc(Cl)cc(C(=O)Nc3nn[nH]n3)n2)cc1  43%
21. COc1cc(C(=O)Nc2nn[nH]n2)nc(-c2ccc(C)cc2)c1  42%
22. O=C(Nc1nn[nH]n1)c1cc(Cl)cc(-c2ccccc2)n1  40%
23. CCCCc1cc(C(=O)Nc2nn[nH]n2)nc(-c2cccc(C)c2)c1  36%
24. Cc1cc(C(=O)Nc2nn[nH]n2)nc(-c2ccc(C(C)C)cc2)c1  34%
25. COc1cc(C(=O)Nc2nn[nH]n2)nc(-c2ccc(NC(C)=O)cc2)c1  0%
26. COc1cc(C(=O)Nc2nn[nH]n2)nc(-c2ccc(Cl)cc2)c1  0%
27. CCCCc1ccc(-c2cc(Cl)cc(C(=O)Nc3nn[nH]n3)n2)cc1  0%

Tested on: Rattus norvegicus
Assay: Inhibition of passive cutaneous anaphylaxis in male Sprague-Dawley rats following 1 mg/kg p.o. administration; Not significant.
Assay type: functional
Settings: route oral
Procedure, shortened: as §1

In order of rising inhibition in vivo at 1 mg/kg:
1. Cc1ccc(-c2cc(CC(C)C)cc(C(=O)Nc3nn[nH]n3)n2)cc1  9%
2. COc1ccc(-c2cccc(C(=O)Nc3nn[nH]n3)n2)cc1  12%
3. CC(C)c1ccc(-c2cc(Cl)cc(C(=O)Nc3nn[nH]n3)n2)cc1  14%
4. COc1ccc(-c2cc(Cl)cc(C(=O)Nc3nn[nH]n3)n2)cc1OC  15%
5. CCCCc1cc(C(=O)Nc2nn[nH]n2)nc(-c2ccc(CC)cc2)c1  19%
6. CCCCc1ccc(-c2cc(CC)cc(C(=O)Nc3nn[nH]n3)n2)cc1  20%
7. COc1cc(C(=O)Nc2nn[nH]n2)nc(-c2ccc(C)c(C)c2)c1  21%
8. Cc1cc(C(=O)Nc2nn[nH]n2)nc(-c2ccccc2)c1  23%
9. COc1cccc(-c2cc(C)cc(C(=O)Nc3nn[nH]n3)n2)c1  25%
10. COc1ccc(-c2cc(OC)cc(C(=O)Nc3nn[nH]n3)n2)cc1  25%
11. CC(C)c1cc(C(=O)Nc2nn[nH]n2)nc(-c2ccc(N)cc2)c1  29%
12. CCCCc1ccc(-c2cc(OC)cc(C(=O)Nc3nn[nH]n3)n2)cc1  29%
13. CNc1ccc(-c2cc(OC)cc(C(=O)Nc3nn[nH]n3)n2)cc1  35%
14. CCCc1ccc(-c2cc(C)cc(C(=O)Nc3nn[nH]n3)n2)cc1  65%
15. CNc1ccc(-c2cccc(C(=O)Nc3nn[nH]n3)n2)cc1  71%

Tested on: Rattus norvegicus
Assay: Antiallergic activity against passive cutaneous anaphylaxis (PCA) in male Sprague-Dawley rats after 3.0 mg/kg oral administration
Assay type: functional
Settings: not given
Procedure, shortened: as §1

In order of rising inhibition in vivo at 3 mg/kg:
1. COc1cc(C(=O)Nc2nn[nH]n2)nc(-c2cccc(Cl)c2)c1  34%
2. COc1ccc(-c2cccc(C(=O)Nc3nn[nH]n3)n2)cc1  36%
3. CCCc1cc(C(=O)Nc2nn[nH]n2)nc(-c2ccc(C)cc2)c1  50%
4. Cc1cc(C(=O)Nc2nn[nH]n2)nc(-c2ccccc2)c1  50%
5. Cc1ccc(-c2cc(CC(C)C)cc(C(=O)Nc3nn[nH]n3)n2)cc1  52%
6. CCc1cc(C(=O)Nc2nn[nH]n2)nc(-c2ccccc2)c1  53%
7. COc1ccc(-c2cc(OC)cc(C(=O)Nc3nn[nH]n3)n2)cc1  60%
8. CCCCc1ccc(-c2cc(OC)cc(C(=O)Nc3nn[nH]n3)n2)cc1  61%
9. Cc1cccc(-c2cc(C)cc(C(=O)Nc3nn[nH]n3)n2)c1  61%
10. CCOc1cc(C(=O)Nc2nn[nH]n2)nc(-c2ccc(N)cc2)c1  62%
11. COc1cccc(-c2cc(C)cc(C(=O)Nc3nn[nH]n3)n2)c1  65%
12. CCCOc1cc(C(=O)Nc2nn[nH]n2)nc(-c2ccc(N)cc2)c1  68%
13. CC(C)c1ccc(-c2cc(Cl)cc(C(=O)Nc3nn[nH]n3)n2)cc1  68%
14. CCCCc1ccc(-c2cc(CC)cc(C(=O)Nc3nn[nH]n3)n2)cc1  70%
15. CCCCc1cc(C(=O)Nc2nn[nH]n2)nc(-c2ccccc2)c1  71%
16. CNc1ccc(-c2cc(OC)cc(C(=O)Nc3nn[nH]n3)n2)cc1  79%
17. Nc1ccc(-c2cccc(C(=O)Nc3nn[nH]n3)n2)cc1  81%
18. COc1cc(C(=O)Nc2nn[nH]n2)nc(-c2ccc(C)c(C)c2)c1  82%
19. CCCCc1cc(C(=O)Nc2nn[nH]n2)nc(-c2cccc(C)c2)c1  82%
20. CCCCc1ccc(-c2cc(Cl)cc(C(=O)Nc3nn[nH]n3)n2)cc1  83%
21. CCCc1ccc(-c2cc(OC)cc(C(=O)Nc3nn[nH]n3)n2)cc1  93%
22. COc1cc(C(=O)Nc2nn[nH]n2)nc(-c2ccccc2)c1  97%
23. COc1cc(C(=O)Nc2nn[nH]n2)nc(-c2ccc(N(C)C)cc2)c1  100%
24. COc1ccc(-c2cc(Cl)cc(C(=O)Nc3nn[nH]n3)n2)cc1  100%
25. Cc1ccc(-c2cc(C)cc(C(=O)Nc3nn[nH]n3)n2)cc1  100%
26. Cc1cc(C(=O)Nc2nn[nH]n2)nc(-c2ccc(C(C)C)cc2)c1  100%
27. Nc1ccc(-c2cc(Cl)cc(C(=O)Nc3nn[nH]n3)n2)cc1  100%

Tested on: Rattus norvegicus
Assay: Antiallergic activity against passive cutaneous anaphylaxis (PCA) in male Sprague-Dawley rats after 3.0 mg/kg oral administration;not statistically significant
Assay type: functional
Settings: not given
Procedure, shortened: as §1

In order of rising inhibition in vivo at 3 mg/kg:
1. COc1cc(C(=O)Nc2nn[nH]n2)nc(-c2ccc(Cl)cc2)c1  12%
2. Cc1cc(C(=O)Nc2nn[nH]n2)nc(-c2ccc(N(C)C)cc2)c1  24%
3. CCCCc1cc(C(=O)Nc2nn[nH]n2)nc(-c2ccc(CC)cc2)c1  25%
4. COc1cc(C(=O)Nc2nn[nH]n2)nc(-c2ccc(NC(C)=O)cc2)c1  27%
5. Cc1ccc(-c2cccc(C(=O)Nc3nn[nH]n3)n2)cc1C  28%
6. COc1ccc(-c2cc(Cl)cc(C(=O)Nc3nn[nH]n3)n2)cc1OC  30%
7. CC(=O)Nc1ccc(-c2cc(C)cc(C(=O)Nc3nn[nH]n3)n2)cc1  32%
8. CC(C)c1cc(C(=O)Nc2nn[nH]n2)nc(-c2ccc(N)cc2)c1  43%
9. CNc1ccc(-c2cccc(C(=O)Nc3nn[nH]n3)n2)cc1  83%

Tested on: Rattus norvegicus
Assay: Antiallergic activity against passive cutaneous anaphylaxis (PCA) in male Sprague-Dawley rats after 0.3 mg/kg oral administration
Assay type: functional
Settings: not given
Procedure, shortened: as §1

In order of falling inhibition in vivo at 0.3 mg/kg:
1. Cc1ccc(-c2cc(C)cc(C(=O)Nc3nn[nH]n3)n2)cc1  51%
2. CCOc1cc(C(=O)Nc2nn[nH]n2)nc(-c2ccc(N(CC)CC)cc2)c1  44%
3. CCCc1ccc(-c2cc(Cl)cc(C(=O)Nc3nn[nH]n3)n2)cc1  42%
4. CCCCc1cc(C(=O)Nc2nn[nH]n2)nc(-c2ccc(N)cc2)c1  41%
5. COc1ccc(-c2cc(Cl)cc(C(=O)Nc3nn[nH]n3)n2)cc1  40%
6. Nc1ccc(-c2cc(Cl)cc(C(=O)Nc3nn[nH]n3)n2)cc1  39%
7. COc1cc(C(=O)Nc2nn[nH]n2)nc(-c2ccc(N(C)C)cc2)c1  29%
8. CCc1ccc(-c2cc(OC)cc(C(=O)Nc3nn[nH]n3)n2)cc1  23%

Tested on: Rattus norvegicus
Assay: Inhibition of passive cutaneous anaphylaxis in male Sprague-Dawley rats following 0.3 mg/kg p.o. administration; Not significant.
Assay type: functional
Settings: route oral
Procedure, shortened: as §1

In order of rising inhibition in vivo at 0.3 mg/kg:
1. COc1ccc(-c2cccc(C(=O)Nc3nn[nH]n3)n2)cc1  4%
2. CCCOc1cc(C(=O)Nc2nn[nH]n2)nc(-c2ccc(N)cc2)c1  7%
3. Cc1ccc(-c2cc(Cl)cc(C(=O)Nc3nn[nH]n3)n2)cc1  10%
4. Nc1ccc(-c2cccc(C(=O)Nc3nn[nH]n3)n2)cc1  11%
5. COc1cc(C(=O)Nc2nn[nH]n2)nc(-c2ccc(C)cc2)c1  16%
6. CCCc1ccc(-c2cc(C)cc(C(=O)Nc3nn[nH]n3)n2)cc1  19%
7. CCOc1cc(C(=O)Nc2nn[nH]n2)nc(-c2ccc(N)cc2)c1  19%
8. CCN(CC)c1ccc(-c2cc(C)cc(C(=O)Nc3nn[nH]n3)n2)cc1  19%
9. Cc1ccc(-c2cccc(C(=O)Nc3nn[nH]n3)n2)cc1  21%
10. CC(C)c1cc(C(=O)Nc2nn[nH]n2)nc(-c2ccc(N)cc2)c1  22%
11. CCOc1cc(C(=O)Nc2nn[nH]n2)nc(-c2ccc(C)cc2)c1  26%
12. COc1cc(C(=O)Nc2nn[nH]n2)nc(-c2ccc(C(C)C)cc2)c1  29%
13. CNc1ccc(-c2cccc(C(=O)Nc3nn[nH]n3)n2)cc1  29%
14. CCCc1ccc(-c2cc(OC)cc(C(=O)Nc3nn[nH]n3)n2)cc1  32%
15. CCc1cc(C(=O)Nc2nn[nH]n2)nc(-c2ccc(C)cc2)c1  33%
16. CNc1ccc(-c2cc(C)cc(C(=O)Nc3nn[nH]n3)n2)cc1  36%

Tested on: Rattus norvegicus
Assay: Inhibition of passive cutaneous anaphylaxis in male Sprague-Dawley rats following 10 mg/kg p.o. administration.
Assay type: functional
Settings: route oral
Procedure, shortened: as §1

In order of falling inhibition in vivo at 10 mg/kg:
1. CCCCc1cc(C(=O)Nc2nn[nH]n2)nc(-c2ccccc2)c1  100%
2. COc1cc(C(=O)Nc2nn[nH]n2)nc(-c2ccc(NC(C)=O)cc2)c1  100%
3. CCCCc1cc(C(=O)Nc2nn[nH]n2)nc(-c2cccc(C)c2)c1  100%
4. COc1cc(C(=O)Nc2nn[nH]n2)nc(-c2ccccc2)c1  100%
5. CCCCc1ccc(-c2cc(OC)cc(C(=O)Nc3nn[nH]n3)n2)cc1  92%
6. CC(C)c1ccc(-c2cc(Cl)cc(C(=O)Nc3nn[nH]n3)n2)cc1  90%
7. Cc1cc(C(=O)Nc2nn[nH]n2)nc(-c2ccccc2)c1  88%
8. CCc1cc(C(=O)Nc2nn[nH]n2)nc(-c2ccccc2)c1  85%
9. CCCc1cc(C(=O)Nc2nn[nH]n2)nc(-c2ccc(C)cc2)c1  84%
10. COc1cc(C(=O)Nc2nn[nH]n2)nc(-c2cccc(Cl)c2)c1  64%
11. COc1cc(C(=O)Nc2nn[nH]n2)nc(-c2ccc(Cl)cc2)c1  55%
12. Cc1ccc(-c2cccc(C(=O)Nc3nn[nH]n3)n2)cc1C  39%
13. COc1ccccc1-c1cccc(C(=O)Nc2nn[nH]n2)n1  0%
